# Test results reported in ChEMBL document CHEMBL3399929 (Bioorg Med Chem, 2015).
# Activity calls are given as the source filed them. The rule behind the calls is not given here.
# Legend:
# [1] = Tmax in Sprague-Dawley rat at 10 mg/kg, po; format: ADME, organism-based; set-up: dose 10 mg/kg, route oral; details: in vivo
# Method in brief: (§1)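 Male Sprague–Dawley rats (250 ± 25 g) each received a single oral dose of 10 mg/kg or an intravenous dose of 1 mg/kg. Plasma concentration–time profiles were obtained with three rats per time point. Parameters were calculated with a two-compartmental model, and values are averages of three rats. Cmax is given as mean ± SEM.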
# Rattus norvegicus [2] = assay: AUC in Sprague-Dawley rat at 10 mg/kg, po; format: ADME, organism-based, Plasma; set-up: dose 10 mg/kg, route oral; details: in vivo; method in brief: as §1
# [3] = Volume of distribution at steady state in Sprague-Dawley rat at 1 mg/kg, iv; format: ADME, organism-based; set-up: dose 1 mg/kg, route intravenous; details: in vivo, read-out: Vdss; method in brief: as §1
# [4] = Cmax in Sprague-Dawley rat at 10 mg/kg, po; format: ADME, organism-based; set-up: dose 10 mg/kg, route oral; details: in vivo; method in brief: as §1
# [5] = Selectivity ratio of IC50 for Mycobacterium smegmatis TMC 607 ATP synthase to IC50 for Swiss mouse liver ATP synthase
# [6] = system: Mycobacterium tuberculosis H37Rv; assay: Inhibition of Mycobacterium tuberculosis H37Rv ATP synthase assessed as reduction in total ATP content at 12.5 ug/ml after 18 hrs by bead-vortexing settling method
# Method in brief: (§2)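 H37Rv was declumped by bead-vortexing and settling, adjusted to McFarland 1, then diluted 100-fold. Portions of 1 mL in tubes with 0.5 mm glass beads were exposed to compound for 18 h at 37 °C. Samples were heated 8–10 min, chilled on ice, and bead-beater lysed. Cleared lysate ATP was measured by luciferase assay.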
# [7] = system: Mycobacterium tuberculosis; assay: Bactericidal activity against non-replicating Mycobacterium tuberculosis H37Rv Wayne model under hypoxic/oxygen depleted conditions assessed as log reduction at 100 ug/ml after 4 days by serial dilution assay; format: functional
# Method in brief: (§3)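 Wayne hypoxia model. A mid-log 7H9 culture was diluted to about 10^5 cfu/mL, and 10 mL was sealed in 20 mL headspace vials. Vials were stirred slowly at 37 °C for 20–22 days, until methylene blue indicator (1.5 µg/mL) decolorized. Drug was then injected through the septum, and vials were incubated 4 more days at 37 °C. Tests were run in duplicate, with CFU counted on 7H10 agar plates.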
# Sporothrix schenckii = assay: Antifungal activity against Sporothrix schenckii at 50 ug/ml; format: functional, organism-based
# [8] = system: Mycobacterium tuberculosis; assay: Antimycobacterial activity against Mycobacterium tuberculosis H37Rv after 4 weeks by agar dilution assay; format: functional
# Method in brief: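 Agar dilution method. DMSO stocks (5 mg/mL) were serially diluted in DMSO, and 0.1 mL of each was mixed into 1.9 mL Middlebrook 7H10 agar with OADC and set as slants. Each tube received about 10^5 bacilli from a 3-week Lowenstein–Jensen culture suspended in saline with 0.05% Tween-80. Tubes were incubated at 37 °C for 4 weeks. MIC was the lowest concentration with no visible growth.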
# Cryptococcus neoformans = assay: Antifungal activity against Cryptococcus neoformans at 50 ug/ml; format: functional, organism-based
# [9] = Tmax in Sprague-Dawley rat at 1 mg/kg, iv; format: ADME, organism-based; set-up: dose 1 mg/kg, route intravenous; details: in vivo; method in brief: as §1
# [10] = Inhibition of Swiss mouse liver ATP synthase after 1 hr
# Method in brief: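 Liver mitochondria came from an overnight-fasted adult Swiss mouse, isolated by differential centrifugation in sucrose/Tris-MOPS/EGTA buffer pH 7.4 and assayed the same day. Mitochondria (100 µg) were stirred at room temperature with 100 µM compound in Tris/HCl, sucrose, 5 mM MgCl2 and 100 µM diadenosine pentaphosphate, pH 7.4. The reaction was started with 1 mM ADP, 20 mM Pi and 50 mM succinate, stopped after 1 h with EDTA-TCA, and ATP was read by luciferase.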
# Pseudomonas aeruginosa = assay: Antibacterial activity against Pseudomonas aeruginosa ATCC BAA-427 at 50 ug/ml; format: functional, organism-based
# Staphylococcus aureus = assay: Antibacterial activity against Staphylococcus aureus ATCC 25923 at 50 ug/ml; format: functional, organism-based
# [11] = system: Mycobacterium tuberculosis; assay: Antimycobacterial activity against Mycobacterium tuberculosis H37Rv infected in mouse chronic TB model assessed as log reduction in spleen at 87 umol/kg administered via esophageal cannula 6 times a week for 4 weeks relative to untreated control; format: functional
# Candida parapsilosis = assay: Antifungal activity against Candida parapsilosis ATCC 22019 at 50 ug/ml; format: functional, organism-based
# Rattus norvegicus [12] = assay: Clearance in Sprague-Dawley rat at 10 mg/kg, po; format: ADME, organism-based; set-up: dose 10 mg/kg, route oral; details: in vivo; method in brief: as §1
# [13] = Selectivity index, ratio of CC50 for African green monkey Vero cells to MIC100 for Mycobacterium tuberculosis H37Rv; format: toxicity, cell-based; details: read-out: Selectivity Index
# Method in brief: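 Selectivity index is CC50 from the Vero resazurin assay divided by the agar-dilution MIC against H37Rv.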
# Aspergillus fumigatus = assay: Antifungal activity against Aspergillus fumigatus at 50 ug/ml; format: functional, organism-based
# [14] = AUC in Sprague-Dawley rat at 1 mg/kg, iv; format: ADME, organism-based; set-up: dose 1 mg/kg, route intravenous; details: plasma; method in brief: as §1
# [15] = system: Mycobacterium tuberculosis; assay: Antimycobacterial activity against Mycobacterium tuberculosis H37Rv infected in mouse chronic TB model assessed as survival rate at 173 umol/kg administered via esophageal cannula 6 times a week for 4 weeks relative to untreated control; format: functional
# Method in brief: (§4)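 Male Balb/C mice (8–10 weeks, 18–20 g), ten per group, were infected intravenously with 5 × 10^6 CFU H37Rv in 0.2 mL. Dosing by gavage began on day 1, six times weekly for 4 weeks, with the last dose on day 28. Survival was followed to day 30. Survivors were sacrificed on day 30, and lung and spleen homogenates were plated on 7H10/OADC at 37 °C for 4–6 weeks. Results were compared with an untreated infected group.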
# [16] = system: Mycobacterium tuberculosis; assay: Bactericidal activity against non-replicating Mycobacterium tuberculosis H37Rv Wayne model under hypoxic/oxygen depleted conditions assessed as log reduction after 4 days by serial dilution assay; format: functional; method in brief: as §3
# [17] = system: Mycobacterium tuberculosis; assay: Antimycobacterial activity against Mycobacterium tuberculosis H37Rv infected in mouse chronic TB model assessed as log reduction in lungs at 87 umol/kg administered via esophageal cannula 6 times a week for 4 weeks relative to untreated control; format: functional
# Escherichia coli = assay: Antibacterial activity against Escherichia coli ATCC 9637 at 50 ug/ml; format: functional, organism-based
# [18] = system: Trichophyton mentagrophytes; assay: Antifungal activity against Trichophyton mentagrophytes at 50 ug/ml; format: functional, organism-based
# [19] = Inhibition of Mycobacterium smegmatis TMC 607 ATP synthase incubated for 10 mins prior to NADH addition measured after 1 hr by luminescence assay; set-up: species or system Mycolicibacterium smegmatis; details: read-out: IC50
# [20] = Oral bioavailability in Sprague-Dawley rat at 10 mg/kg; format: ADME, organism-based; details: in vivo; method in brief: as §1
# [21] = Elimination half life in Sprague-Dawley rat at 10 mg/kg, po; format: ADME, organism-based; set-up: dose 10 mg/kg, route oral; details: in vivo, read-out: beta t1/2 (converted); method in brief: as §1
# [22] = Cytotoxicity against African green monkey Vero cells after 72 hrs yb resazurin assay; format: cell-based; details: chlorocebus sabaeus
# Method in brief: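 Vero cells were seeded overnight in RPMI with 10% heat-inactivated FBS at 37 °C, 5% CO2. Cells were exposed in triplicate to concentrations from 100 to 1.56 µg/mL for 72 h. Resazurin (0.1%) was then added for 4–5 h, and fluorescence was read at ex 530/em 590 nm. CC50 was derived from the fluorescence plot.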
# Candida albicans = assay: Antifungal activity against Candida albicans at 50 ug/ml; format: functional, organism-based
# [23] = Mean residence time in Sprague-Dawley rat at 10 mg/kg, po; format: ADME, organism-based; set-up: dose 10 mg/kg, route oral; details: in vivo; method in brief: as §1
# [24] = system: Mycobacterium tuberculosis; assay: Antimycobacterial activity against Mycobacterium tuberculosis H37Rv infected in mouse chronic TB model assessed as survival rate at 87 umol/kg administered via esophageal cannula 6 times a week for 4 weeks relative to untreated control; format: functional; method in brief: as §4
# [25] = system: Mycobacterium tuberculosis; assay: Antimycobacterial activity against Mycobacterium tuberculosis H37Rv infected in mouse chronic TB model assessed as log reduction in spleen at 173 umol/kg administered via esophageal cannula 6 times a week for 4 weeks relative to untreated control; format: functional
# [26] = system: Mycobacterium tuberculosis; assay: Bactericidal activity against non-replicating Mycobacterium tuberculosis H37Rv Wayne model under hypoxic/oxygen depleted conditions assessed as log reduction at 10 ug/ml after 4 days by serial dilution assay; format: functional; method in brief: as §3
# [27] = Elimination half life in Sprague-Dawley rat at 1 mg/kg, iv; format: ADME, organism-based; set-up: dose 1 mg/kg, route intravenous; details: in vivo, read-out: beta t1/2 (converted); method in brief: as §1
# [28] = Cmax in Sprague-Dawley rat at 1 mg/kg, iv; format: ADME, organism-based; set-up: dose 1 mg/kg, route intravenous; details: in vivo; method in brief: as §1
# [29] = system: Mycobacterium tuberculosis H37Rv; assay: Inhibition of Mycobacterium tuberculosis H37Rv ATP synthase assessed as reduction in total ATP content at 50 ug/ml after 18 hrs by bead-vortexing settling method; method in brief: as §2
# Rattus norvegicus [30] = assay: Volume of distribution at steady state in Sprague-Dawley rat at 10 mg/kg, po; format: ADME, organism-based; set-up: dose 10 mg/kg, route oral; details: in vivo; method in brief: as §1
# [31] = Clearance in Sprague-Dawley rat at 1 mg/kg, iv; format: ADME, organism-based; set-up: dose 1 mg/kg, route intravenous; details: in vivo; method in brief: as §1
# [32] = system: Mycobacterium tuberculosis; assay: Antimycobacterial activity against Mycobacterium tuberculosis H37Rv infected in mouse chronic TB model assessed as log reduction in lungs at 173 umol/kg administered via esophageal cannula 6 times a week for 4 weeks relative to untreated control; format: functional
# Klebsiella pneumoniae = assay: Antibacterial activity against Klebsiella pneumoniae ATCC 27736 at 50 ug/ml; format: functional, organism-based
structure (smiles),measurement,setting,value
CCN(CC)Cc1cc(N(c2cc(C)nc3cc(Cl)ccc23)S(=O)(=O)c2cccc(Cl)c2Cl)ccc1O,Tmax,[1],30 min
same,AUC,Rattus norvegicus [2],2813 ng·h/mL
same,Vd,[3],0.84 L/kg
same,Cmax,[4],616 ng/mL
same,Ratio IC50,[5],> 155
same,inhibition,[6],60%
same,log10CFU/ml,[7],2.34
same,Activity,Sporothrix schenckii,inactive
same,MIC100,[8],3.12 µg/mL
same,Activity,Cryptococcus neoformans,inactive
same,Tmax,[9],5 min
same,IC50,[10],> 100 µM
same,Activity,Pseudomonas aeruginosa,inactive
same,Activity,Staphylococcus aureus,inactive
same,log10cfu,[11],1
same,Activity,Candida parapsilosis,inactive
same,CL,Rattus norvegicus [12],0.06 L/h/kg
same,selectivity ratio,[13],> 96
same,Activity,Aspergillus fumigatus,inactive
same,AUC,[14],16400 ng·h/mL
same,Survival,[15],60%
same,MIC100,[16],3.12 µg/mL
same,log10cfu,[17],1
same,Activity,Escherichia coli,inactive
same,Activity,[18],inactive
same,IC50,[19],510 nM
same,bioavailability,[20],1.72%
same,half-life,[21],252 min
same,CC50 at 72 h,[22],> 300 µg/mL
same,Activity,Candida albicans,inactive
same,MRT,[23],6.69 h
same,Survival,[24],40%
same,log10cfu,[25],2.12
same,log10CFU/ml,[26],1.14
same,half-life,[27],530 min
same,Cmax,[28],2420 ng/mL
same,inhibition,[29],31%
same,Vdss,Rattus norvegicus [30],0.41 L/kg
same,clearance,[31],1.17 mL/min/kg
same,log10cfu,[32],2.12
same,Activity,Klebsiella pneumoniae,inactive
